Measurements reported in ChEMBL document CHEMBL1944523, “Benzimidazolones: a new class of selective peroxisome proliferator-activated receptor γ (PPARγ) modulators” (J Med Chem, 2011).
The source made the active and inactive calls. The calls are words filed in the database; no cut-off is given here.

Key:
[1] = AUC in db/db C57BLKS/J-m +/+ Leprdb mouse at 30 mg/kg, po qd for 10 days measured on day 11; assay type: ADME, organism-based; parameters: dose 30 mg/kg, route oral; details: plasma
In short: (§1)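 Male db/db (C57BLKS/J-m +/+Leprdb) mice aged 12−13 weeks, seven per group, gavaged once daily with compound in 0.25% methylcellulose vehicle. Total compound exposure measured at study end: plasma acidified with 0.5 M formate buffer pH 3.0, protein precipitated with acetonitrile, quantified by LC−MS−MS against calibration curves in control plasma.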

Rattus norvegicus [2] = assay: Antidiabetic activity in obese insulin resistant Zucker fa/fa rat assessed as decrease in triglyceride level in plasma at 0.1 to 100 mg/kg qd for 7 days; assay type: functional, organism-based
In short: (§2)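 Obese insulin-resistant Zucker fa/fa rats (n = 8) dosed daily for 7 days with vehicle or compound. Tail-nick blood taken 1 day before dosing and 1 day after the seventh dose; plasma insulin by rat insulin RIA, free fatty acids and triglyceride by enzymatic kits per manufacturer instructions.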

Cytochrome P450 2D6 = Cytochrome P450 2D6 (Homo sapiens, UniProt P10635); assay: Inhibition of CYP2D6; assay type: ADME
Sequence of Cytochrome P450 2D6 (P10635 whole entry): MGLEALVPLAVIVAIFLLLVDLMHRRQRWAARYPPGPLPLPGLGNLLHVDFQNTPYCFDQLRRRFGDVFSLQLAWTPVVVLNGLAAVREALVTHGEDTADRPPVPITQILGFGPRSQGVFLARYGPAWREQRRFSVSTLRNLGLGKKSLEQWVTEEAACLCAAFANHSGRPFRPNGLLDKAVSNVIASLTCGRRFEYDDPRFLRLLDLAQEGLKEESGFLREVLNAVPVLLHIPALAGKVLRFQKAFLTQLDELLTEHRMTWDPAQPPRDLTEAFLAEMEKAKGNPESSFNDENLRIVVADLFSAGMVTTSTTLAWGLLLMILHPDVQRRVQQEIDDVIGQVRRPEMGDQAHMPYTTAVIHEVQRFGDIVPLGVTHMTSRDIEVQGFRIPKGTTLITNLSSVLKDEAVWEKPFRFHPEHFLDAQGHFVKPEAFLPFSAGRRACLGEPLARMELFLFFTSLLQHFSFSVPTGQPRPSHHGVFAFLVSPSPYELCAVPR

Rattus norvegicus [3] = assay: Toxicity in obese insulin resistant Zucker fa/fa rat assessed as increase in plasma volume at >= 10 mg/kg; details: in vivo, 100 mg/kg
Cytochrome P450 2C8 = target: T1, Cytochrome P450 2C8 (Homo sapiens, UniProt P10632); assay: Inhibition of CYP2C8; assay type: ADME
T1 sequence (P10632 whole entry): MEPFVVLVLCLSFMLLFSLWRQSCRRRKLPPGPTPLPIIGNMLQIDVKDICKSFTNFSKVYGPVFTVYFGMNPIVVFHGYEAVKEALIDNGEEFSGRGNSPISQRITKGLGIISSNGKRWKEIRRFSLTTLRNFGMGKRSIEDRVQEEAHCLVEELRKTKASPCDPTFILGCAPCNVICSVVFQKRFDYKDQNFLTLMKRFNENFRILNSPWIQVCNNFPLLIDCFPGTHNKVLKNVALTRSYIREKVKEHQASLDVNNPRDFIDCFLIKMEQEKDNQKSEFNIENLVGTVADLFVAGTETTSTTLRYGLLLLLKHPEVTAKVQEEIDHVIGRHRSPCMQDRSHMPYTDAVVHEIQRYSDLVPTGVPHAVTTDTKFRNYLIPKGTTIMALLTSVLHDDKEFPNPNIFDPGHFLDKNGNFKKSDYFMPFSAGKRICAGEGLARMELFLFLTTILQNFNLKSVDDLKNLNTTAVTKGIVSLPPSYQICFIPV

[4] = AUC in db/db C57BLKS/J-m +/+ Leprdb mouse at 10 mg/kg, po qd for 10 days measured on day 11; assay type: ADME, organism-based; parameters: dose 10 mg/kg, route oral; details: plasma; in short: as §1
Mus musculus [5] = assay: Antidiabetic activity in db/db C57BLKS/J-m +/+ Leprdb mouse assessed as reduction of glucose level at 20 mg/kg, po qd for 10 days measured on 11 relative to control; assay type: functional; parameters: scale not given: the % may be the effect or the level left
In short: (§3)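 Male db/db (C57BLKS/J-m +/+Leprdb) mice, 12−13 weeks old, seven per group, chow and water freely available; once-daily oral gavage in 0.25% methylcellulose vehicle for 11 days. Tail blood drawn just before next dose on days 0, 4, 7 and 11 for plasma glucose. Value is percent correction versus vehicle control; mean of n = 7; rosiglitazone 10 mpk positive control.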

COS-1 = assay: Binding affinity to human PPARgamma LBD Y473A mutant expressed in COS1 cells co-expressing GAL4 by scintillation proximity assay; assay type: cell-based
Rattus norvegicus [6] = assay: Antidiabetic activity in obese insulin resistant Zucker fa/fa rat assessed as decrease in free fatty acids level in plasma at 0.1 to 100 mg/kg qd for 7 days; assay type: functional, organism-based; in short: as §2
Mus musculus [7] = assay: Antidiabetic activity in db/db C57BLKS/J-m +/+ Leprdb mouse assessed as reduction of glucose level at 25 mg/kg, po qd for 10 days measured on 11 relative to control; assay type: functional; parameters: scale not given: the % may be the effect or the level left; in short: as §3
[8] = Half life in rat at 0.5 mg/kg, iv and 2 mg/kg, po by LC-MS/MS analysis; assay type: ADME, organism-based; details: in vivo
In short: (§4)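 Rat pharmacokinetics: 2 mpk oral in 5% methylcellulose, 0.5 mpk iv in ethanol/PEG400/water (1/4/5). Blood sampled at set intervals; plasma acidified with 0.5 M formate buffer pH 3.0, acetonitrile-precipitated, quantified by LC−MS−MS against spiked control-plasma calibration curves.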

Cytochrome P450 2C9 = Cytochrome P450 2C9 (Homo sapiens, UniProt P11712); assay: Inhibition of CYP2C9; assay type: ADME
Sequence of Cytochrome P450 2C9 (P11712 whole entry): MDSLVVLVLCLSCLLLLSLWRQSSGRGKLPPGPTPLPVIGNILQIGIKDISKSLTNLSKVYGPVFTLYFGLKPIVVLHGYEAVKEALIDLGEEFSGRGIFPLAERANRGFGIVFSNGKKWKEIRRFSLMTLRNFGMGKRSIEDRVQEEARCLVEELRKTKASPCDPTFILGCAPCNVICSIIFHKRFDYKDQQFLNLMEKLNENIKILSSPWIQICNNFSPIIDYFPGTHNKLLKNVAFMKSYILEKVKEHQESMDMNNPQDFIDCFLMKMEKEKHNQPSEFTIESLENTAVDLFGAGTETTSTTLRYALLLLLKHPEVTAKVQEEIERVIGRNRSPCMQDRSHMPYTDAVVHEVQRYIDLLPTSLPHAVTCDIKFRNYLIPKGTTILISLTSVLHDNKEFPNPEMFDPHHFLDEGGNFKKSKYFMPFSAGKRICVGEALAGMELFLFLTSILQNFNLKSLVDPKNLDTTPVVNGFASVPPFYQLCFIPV

[9] = target: T2, Peroxisome proliferator-activated receptor delta (Homo sapiens, UniProt Q03181); assay: Binding affinity to PPARdelta by scintillation proximity assay
T2 sequence (Q03181 whole entry): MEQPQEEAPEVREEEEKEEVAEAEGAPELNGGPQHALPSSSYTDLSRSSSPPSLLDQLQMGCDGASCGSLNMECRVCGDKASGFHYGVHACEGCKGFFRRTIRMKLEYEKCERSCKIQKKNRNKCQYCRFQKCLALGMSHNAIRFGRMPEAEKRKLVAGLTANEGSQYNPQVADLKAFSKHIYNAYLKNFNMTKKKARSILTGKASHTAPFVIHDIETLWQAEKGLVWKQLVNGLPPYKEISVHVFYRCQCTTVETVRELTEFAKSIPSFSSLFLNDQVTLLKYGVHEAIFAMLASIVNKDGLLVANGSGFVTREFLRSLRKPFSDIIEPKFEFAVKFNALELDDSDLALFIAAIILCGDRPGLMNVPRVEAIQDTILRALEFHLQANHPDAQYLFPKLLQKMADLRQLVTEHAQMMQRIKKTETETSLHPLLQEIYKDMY
In short: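 Scintillation proximity binding assay on PPAR receptors giving IC50; mean of three determinations.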

[10] = AUC in db/db C57BLKS/J-m +/+ Leprdb mouse at 3 mg/kg, po qd for 10 days measured on day 11; assay type: ADME, organism-based; parameters: dose 3 mg/kg, route oral; details: plasma; in short: as §1
Rattus norvegicus [11] = assay: Antidiabetic activity in obese insulin resistant Zucker fa/fa rat assessed as decrease in insulin level in plasma at 0.1 to 100 mg/kg qd for 7 days; assay type: functional, organism-based; in short: as §2
Mus musculus [12] = assay: Toxicity in db/db C57BLKS/J-m +/+ Leprdb mouse assessed as increase in water content of epididymal fat pad at 10 to 30 mg/kg, po qd for 10 days measured on day 11 by vaccum drying method; assay type: organism-based; parameters: dose 10-30 mg/kg, route oral; details: in vivo, 240 h
In short: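 Male db/db mice, seven per group, gavaged daily in 0.25% methylcellulose; after day 11 dosing epididymal fat pads excised, weighed, vacuum centrifugal-dried over 24 h, reweighed to give water content; mean of seven determinations.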

[13] = Oral bioavailability in rat at 2 mg/kg by LC-MS/MS analysis; assay type: ADME, organism-based; details: in vivo; in short: as §4
[14] = Inhibition of Ikr channel up to 10 uM
[15] = Inhibition of serine/threonine-protein kinase

## COc1ccc2c(-n3c(=O)n(Cc4cccc([C@@]5(C)OC(=O)NC5=O)c4)c4ccccc43)noc2c1
[1]
  AUC at 240 h: 450 µM·h
Rattus norvegicus [2]
  Activity: Active
Cytochrome P450 2D6
  IC50: 91 µM
Rattus norvegicus [3]
  Activity: Toxic
Cytochrome P450 2C8
  IC50: 10 µM
[4]
  AUC at 240 h: 129 µM·h
Mus musculus [5]
  Activity: 77%
COS-1
  Activity: Active
Rattus norvegicus [6]
  Activity: Active
Mus musculus [7]
  Activity: 84%
[8]
  half-life: 4.2 h
Cytochrome P450 2C9
  IC50: 2 µM
[9]
  IC50: > 50 µM
[10]
  AUC at 240 h: 70 µM·h
Rattus norvegicus [11]
  Activity: Active
Mus musculus [12]
  Activity: Non-toxic
[13]
  bioavailability: 87%
[14]
  inhibition: inactive
[15]
  INH: 0.951 µM
